Assay results pooled from the literature.
Lines come from different studies, so protocols differ. Converted amounts (≈) assume the structure as drawn.

SMILES | target or system | test | test system | setting | endpoint | result
OC(Cn1cncn1)(Cn1cncn1)c1ccc(F)cc1F | Nakaseomyces glabratus | microbial growth, broth dilution | ATCC2001 | – | MIC | 2 µg/mL
CC[C@@]1(O)C(=O)OCc2c1cc1n(c2=O)Cc2cc3ccccc3nc2-1 | LS174T | cell growth or viability, MTT | – | 48 h | IC50 | 31.6 µM
O=C/C=C/c1ccccc1 | Cryptococcus neoformans | microbial killing, broth dilution | – | clinical isolate | MFC | 200 µg/mL (≈ 1510 µM)
N.N.[Cl][Pt][Cl] | HaCaT | cell growth or viability, MTT | – | 48 h | IC50 | 14.2 µM
COc1ccc(-c2[nH]c3c(C)c(C)ccc3c2C(=O)c2cc(OC)c(OC)c(OC)c2)cc1O | – | tubulin polymerisation, inhibitor, absorbance | – | – | IC50 | > 20 µM
Oc1c(Br)cc(Br)cc1-c1[nH]c(Br)c(Br)c1Br | Bacillus subtilis | microbial growth | ATCC6051 | – | MIC | 0.01 µM
COc1ccc(-c2[nH]c3c(OC)c(OC)c(OC)cc3c2C(=O)c2cc(OC)c(OC)c(OC)c2)cc1O | – | tubulin polymerisation, inhibitor, absorbance | – | – | IC50 | > 20 µM
Oc1c(Cl)cc(Cl)cc1-c1[nH]c(Cl)c(Cl)c1Cl | Bacillus subtilis | microbial growth | ATCC6051 | – | MIC | 0.04 µM
